According to ChEMBL document CHEMBL1138023, “Macrocyclic ketone analogues of halichondrin B” (Bioorg Med Chem Lett, 2004):

How the values were obtained:
[1] = In vitro reversibility ratio in U937 cells; type: functional, U-937
Procedure, shortened: (§1)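 Human histiocytic lymphoma U937 cells, read by flow cytometry. Scores whether a complete mitotic block is maintained 10 h after drug washout.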

P388 = experiment: Fold resistance calculated as the inhibition concentration ratio between retrovirally transformed murine P388/VMDRC.04 and parental P388 cells; type: functional
Procedure, shortened: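 Readout of P-glycoprotein (PgP) susceptibility: IC50 in the retrovirally transformed P388/VMDRC.04 line divided by IC50 in parental P388 cells, giving fold resistance.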

U-937 [2] = experiment: In vitro inhibitory concentration required to inhibit the growth of U937 cells was determined at 0 hr by mitotic block reversibility assay; type: functional; conditions: Homo sapiens, U-937, 0 h
U-937 [3] = experiment: In vitro inhibitory concentration required to inhibit the growth of U937 cells was determined at 10 hr by mitotic block reversibility assay; type: functional; conditions: Homo sapiens, U-937, 10 h; procedure, shortened: as §1
DLD-1 = experiment: In vitro inhibitory concentration required to inhibit the growth of DLD-1 cells under continuous exposure conditions for 3-4 days; type: functional, cell-based; conditions: Homo sapiens
Procedure, shortened: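 Human colon cancer DLD-1 cells grown under continuous drug exposure for 3–4 days. Growth inhibition measured and IC50 reported ± SEM, n = number of experiments.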

## C=C1C[C@@H]2CC[C@@]34C[C@@H]5O[C@@H]6C(O[C@H]7CC[C@H](CC(=O)C[C@@H]8[C@@H](OC)[C@@H](C[C@H](O)CSc9ccc(OC)cc9)O[C@H]8C[C@H]8O[C@@H](CC[C@@H]1O2)C[C@@H](C)C8=C)O[C@@H]7[C@@H]6O3)[C@H]5O4
[1]
  Reversibility ratio: 10
P388
  FR: 1.7
U-937 [2]
  IC99: 0.003 µM
U-937 [3]
  IC99: 0.03 µM
DLD-1
  IC50: 0.71 nM

## C=C1C[C@@H]2CC[C@@]34C[C@@H]5O[C@@H]6C(O[C@H]7CC[C@H](CC(=O)C[C@@H]8[C@@H](OC)[C@@H](C[C@H](O)CN9CCOCC9)O[C@H]8C[C@H]8O[C@@H](CC[C@@H]1O2)C[C@@H](C)C8=C)O[C@@H]7[C@@H]6O3)[C@H]5O4
[1]
  Reversibility ratio: 7
P388
  FR: 4.7
U-937 [2]
  IC99: 0.003 µM
U-937 [3]
  IC99: 0.02 µM
DLD-1
  IC50: 0.43 nM

## C=C1C[C@@H]2CC[C@@]34C[C@@H]5O[C@@H]6C(O[C@H]7CC[C@H](CC(=O)C[C@@H]8[C@@H](OC)[C@@H](C[C@H](O)CS(=O)(=O)c9ccc(Cl)cc9)O[C@H]8C[C@H]8O[C@@H](CC[C@@H]1O2)C[C@@H](C)C8=C)O[C@@H]7[C@@H]6O3)[C@H]5O4
[1]
  Reversibility ratio: 10
P388
  FR: 3.2
U-937 [2]
  IC99: 0.003 µM
U-937 [3]
  IC99: 0.03 µM
DLD-1
  IC50: 0.66 nM

## C=C1C[C@@H]2CC[C@@]34C[C@@H]5O[C@@H]6C(O[C@H]7CC[C@H](CC(=O)C[C@@H]8[C@@H](OC)[C@@H](C[C@H](O)CNC)O[C@H]8C[C@H]8O[C@@H](CC[C@@H]1O2)C[C@@H](C)C8=C)O[C@@H]7[C@@H]6O3)[C@H]5O4
[1]
  Reversibility ratio: 1
P388
  FR: 7
U-937 [2]
  IC99: 0.01 µM
U-937 [3]
  IC99: 0.01 µM
DLD-1
  IC50: 3.3 nM

## C=C1C[C@@H]2CC[C@@]34C[C@@H]5O[C@@H]6C(O[C@H]7CC[C@H](CC(=O)C[C@@H]8[C@@H](OC)[C@@H](C[C@H](O)CS(=O)(=O)c9ccc(OC)cc9)O[C@H]8C[C@H]8O[C@@H](CC[C@@H]1O2)C[C@@H](C)C8=C)O[C@@H]7[C@@H]6O3)[C@H]5O4
[1]
  Reversibility ratio: 10
P388
  FR: 3.4
U-937 [2]
  IC99: 0.003 µM
U-937 [3]
  IC99: 0.03 µM
DLD-1
  IC50: 0.74 nM

## C=C1C[C@@H]2CC[C@@]34C[C@@H]5O[C@@H]6C(O[C@H]7CC[C@H](CC(=O)C[C@@H]8[C@@H](OC)[C@@H](C[C@H](O)CN(C)C)O[C@H]8C[C@H]8O[C@@H](CC[C@@H]1O2)C[C@@H](C)C8=C)O[C@@H]7[C@@H]6O3)[C@H]5O4
[1]
  Reversibility ratio: 10
P388
  FR: 22
U-937 [2]
  IC99: 0.001 µM
U-937 [3]
  IC99: 0.01 µM
DLD-1
  IC50: 1.2 nM

## C=C1C[C@@H]2CC[C@@]34C[C@@H]5O[C@@H]6C(O[C@H]7CC[C@H](CC(=O)C[C@@H]8[C@@H](OC)[C@@H](C[C@H](O)CN9CCCCC9)O[C@H]8C[C@H]8O[C@@H](CC[C@@H]1O2)C[C@@H](C)C8=C)O[C@@H]7[C@@H]6O3)[C@H]5O4
[1]
  Reversibility ratio: 10
P388
  FR: 17
U-937 [2]
  IC99: 0.001 µM
U-937 [3]
  IC99: 0.01 µM
DLD-1
  IC50: 0.47 nM

## C=C1C[C@@H]2CC[C@@]34C[C@@H]5O[C@@H]6C(O[C@H]7CC[C@H](CC(=O)C[C@@H]8[C@@H](OC)[C@@H](C[C@H](O)CNC(=O)C(=O)c9ccccc9)O[C@H]8C[C@H]8O[C@@H](CC[C@@H]1O2)C[C@@H](C)C8=C)O[C@@H]7[C@@H]6O3)[C@H]5O4
[1]
  Reversibility ratio: 3
P388
  FR: 3.6
U-937 [2]
  IC99: 0.003 µM
U-937 [3]
  IC99: 0.01 µM
DLD-1
  IC50: 0.87 nM

## C=C1C[C@@H]2CC[C@@]34C[C@@H]5O[C@@H]6C(O[C@H]7CC[C@H](CC(=O)C[C@@H]8[C@@H](OC)[C@@H](C[C@H](O)CSc9ccc(Cl)cc9)O[C@H]8C[C@H]8O[C@@H](CC[C@@H]1O2)C[C@@H](C)C8=C)O[C@@H]7[C@@H]6O3)[C@H]5O4
[1]
  Reversibility ratio: 20
P388
  FR: 2
U-937 [2]
  IC99: 0.01 µM
U-937 [3]
  IC99: 0.2 µM
DLD-1
  IC50: 1.2 nM

## C=C1C[C@@H]2CC[C@@]34C[C@@H]5O[C@@H]6C(O[C@H]7CC[C@H](CC(=O)C[C@@H]8[C@@H](OC)[C@@H](C[C@H](O)CNC(=O)c9ccc(Cl)cc9)O[C@H]8C[C@H]8O[C@@H](CC[C@@H]1O2)C[C@@H](C)C8=C)O[C@@H]7[C@@H]6O3)[C@H]5O4
[1]
  Reversibility ratio: 7
P388
  FR: 5.9
U-937 [2]
  IC99: 0.003 µM
U-937 [3]
  IC99: 0.02 µM
DLD-1
  IC50: 0.69 nM

## C=C1C[C@@H]2CC[C@@]34C[C@@H]5O[C@@H]6C(O[C@H]7CC[C@H](CC(=O)C[C@@H]8[C@@H](OC)[C@@H](C[C@H](O)CNC(=O)c9cc(OC)c(OC)c(OC)c9)O[C@H]8C[C@H]8O[C@@H](CC[C@@H]1O2)C[C@@H](C)C8=C)O[C@@H]7[C@@H]6O3)[C@H]5O4
[1]
  Reversibility ratio: 5
P388
  FR: 20
U-937 [2]
  IC99: 0.002 µM
U-937 [3]
  IC99: 0.01 µM
DLD-1
  IC50: 0.72 nM
